Source: ChEMBL document CHEMBL1135813, “Orally-effective, long-acting sorbitol dehydrogenase inhibitors: synthesis, structure-activity relationships, and in vivo evaluations of novel heterocycle-substituted piperazino-pyrimidines” (J Med Chem, 2002)

Key:
Sorbitol dehydrogenase = target: T1, Sorbitol dehydrogenase (Homo sapiens, UniProt Q00796)
T1 sequence (Q00796 whole entry): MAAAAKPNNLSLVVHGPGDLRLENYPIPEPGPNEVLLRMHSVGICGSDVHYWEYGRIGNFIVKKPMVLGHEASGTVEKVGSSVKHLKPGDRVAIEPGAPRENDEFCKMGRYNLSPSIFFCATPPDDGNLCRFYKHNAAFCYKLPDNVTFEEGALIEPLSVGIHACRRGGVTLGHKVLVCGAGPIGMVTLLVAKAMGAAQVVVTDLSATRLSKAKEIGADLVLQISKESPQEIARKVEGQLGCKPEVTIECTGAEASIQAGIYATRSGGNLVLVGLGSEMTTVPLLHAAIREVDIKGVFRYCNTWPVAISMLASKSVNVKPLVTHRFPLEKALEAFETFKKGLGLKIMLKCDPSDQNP

Rattus norvegicus [1] = species on record: Rattus norvegicus; test: Concentration required for 50% prevention of sciatic nerve fructose accumulation using acute model in streptozocin (STZ)-induced diabetic rats; type: functional
Outline: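 STZ diabetes was induced in male CD Sprague-Dawley rats (175-225 g) with 85 mg/kg iv (citrate, pH 4.5). Oral gavage doses were given 4, 7 and 24 h after STZ, and rats were killed at 28 h. Left sciatic nerve was extracted in 6% perchloric acid and neutralized. Fructose was assayed with FDH/resazurin for 60 min at room temperature (fluorescence). ED50 is expressed as total mg/kg/day.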

Rattus norvegicus [2] = test: Concentration required for 50% ability to normalize elevated sciatic nerve fructose in reversal protocol using chronic model in streptozocin (STZ)-induced diabetic rats (in vivo); type: functional; details: in the assay text read “90% ability” for “50% ability”
Outline: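 Diabetes was induced in male CD Sprague-Dawley rats (175-225 g) with STZ (85 mg/kg in 0.01 M citrate, pH 4.5) by tail vein. Oral gavage was given once daily from day 8 for 5 days. Rats were killed 4 h after the last dose (day 12). Left sciatic nerve fructose was measured in perchloric acid extract by FDH/resazurin fluorescence (ex 560, em 580 nm) against standards.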

SMILES	IC50 (Sorbitol dehydrogenase)	ED50 (Rattus norvegicus [1])	ED90 (Rattus norvegicus [2])
C[C@@H](O)c1nccc(N2CCN(c3nc4ncccc4o3)CC2)n1	0.17 µM	–	–
C[C@@H](O)c1nccc(N2CCN(c3nc(C(F)(F)F)cc(C(F)(F)F)n3)CC2)n1	0.19 µM	–	–
OCc1nccc(N2CCN(c3nc4ccccc4o3)CC2)n1	0.19 µM	–	–
Cc1cc(CO)nc(N2CCN(c3ccnc([C@@H](C)O)n3)C[C@H]2C)n1	0.14 µM	–	–
C[C@@H](O)c1nccc(N2CCN(c3cnc4ccccc4n3)[C@@H](C)C2)n1	0.099 µM	–	–
Cc1cc(CO)nc(N2C[C@@H](C)N(c3ccnc([C@@H](C)O)n3)[C@@H](C)C2)n1	0.1 µM	–	1 mg/kg/day
Cc1cc(CO)nc(N2CCN(c3ccnc([C@@H](C)O)n3)[C@H](C)C2)n1	0.17 µM	–	–
Cc1cc(CO)nc(N2CCN(c3ccnc([C@@H](C)O)n3)[C@@H](C)C2)n1	0.2 µM	–	–
C[C@@H](O)c1nccc(N2CCN(c3cnc4cc(Cl)c(Cl)cc4n3)CC2)n1	0.12 µM	–	–
Cc1cc(-c2ccccc2)nc(N2CCN(c3ccnc([C@@H](C)O)n3)CC2)n1	0.22 µM	–	–
C[C@@H]1CN(c2cnc3ccccc3n2)C[C@H](C)N1c1ccnc([C@@H](C)O)n1	0.18 µM	–	1 mg/kg/day
C[C@@H]1CN(c2nc3ccncc3o2)C[C@H](C)N1c1ccnc([C@@H](C)O)n1	0.27 µM	–	–
Cc1cc(CO)nc(N2[C@H](C)CN(c3ccnc([C@@H](C)O)n3)C[C@@H]2C)n1	0.13 µM	–	–
Cc1ccnc(N2CCN(c3ccnc([C@@H](C)O)n3)CC2)n1	0.11 µM	–	–
OCc1nccc(N2CCN(c3ccnc(CO)n3)CC2)n1	0.26 µM	–	–
OCc1nccc(N2CCN(c3noc4ccccc34)CC2)n1	0.12 µM	–	–
OCc1nccc(N2CCN(c3nccc4ccccc34)CC2)n1	0.15 µM	–	–
Cc1cc(N2CCN(c3ccnc(CO)n3)CC2)nc(C)n1	0.14 µM	–	–
CN(C)S(=O)(=O)N1CCN(c2ccnc(CO)n2)CC1	0.24 µM	–	–

The next compounds have a lower IC50 (Sorbitol dehydrogenase) than those just listed; values first:

IC50 (Sorbitol dehydrogenase)	SMILES	ED50 (Rattus norvegicus [1])	ED90 (Rattus norvegicus [2])
0.093 µM	Cc1cc(C)nc(N2CCN(c3ccnc(CO)n3)CC2)n1	–	–
0.087 µM	OCc1nccc(N2CCN(c3ccc4ccccc4n3)CC2)n1	–	–
0.08 µM	Cc1cc(CO)nc(N2CCN(c3ccnc([C@@H](C)O)n3)C[C@@H]2C)n1	–	2 mg/kg/day
0.08 µM	CCc1cc(CC)nc(N2CCN(c3ccnc([C@@H](C)O)n3)CC2)n1	–	–
0.08 µM	C[C@@H](O)c1nccc(N2CCN(c3nc4cnccc4o3)CC2)n1	–	–
0.072 µM	CC(C)c1cc(C(C)C)nc(N2CCN(c3ccnc([C@@H](C)O)n3)CC2)n1	–	–
0.067 µM	C[C@@H](O)c1nccc(N2CCN(c3nccc(-c4ccccc4)n3)CC2)n1	–	–
0.064 µM	OCc1nccc(N2CCN(c3nsc4ccccc34)CC2)n1	–	–
0.059 µM	C[C@@H](O)c1nccc(N2CCN(c3ccnc(CCO)n3)C[C@@H]2C)n1	–	–
0.044 µM	C[C@@H](O)c1nccc(N2CCN(c3ccc4ccccc4n3)CC2)n1	–	–
0.04 µM	C[C@@H](O)c1nccc(N2CCN(c3ccnc(CCO)n3)CC2)n1	1 mg/kg/day	–
0.037 µM	C[C@@H](O)c1nccc(N2CCN(c3noc4ccccc34)CC2)n1	–	–
0.036 µM	C[C@@H](O)c1nccc(N2CCN(c3cnc4ccccc4n3)CC2)n1	1 mg/kg/day	> 20 mg/kg/day
0.035 µM	C[C@@H](O)c1nccc(N2CCN(c3nc4ccccc4o3)CC2)n1	12 mg/kg/day	–
0.034 µM	C[C@@H](O)c1nccc(N2CCN(c3nccc4ccccc34)CC2)n1	–	–
0.032 µM	C[C@@H](O)c1nccc(N2CCN(c3nc4cccnc4o3)CC2)n1	0.5 mg/kg/day	–
0.031 µM	Cc1cc(N2CCN(c3ccnc([C@@H](C)O)n3)CC2)nc(C)n1	5 mg/kg/day	–
0.024 µM	C[C@@H](O)c1nccc(N2CCN(c3nc4ccncc4o3)CC2)n1	0.5 mg/kg/day	10 mg/kg/day
0.023 µM	C[C@@H](O)c1nccc(N2CCN(c3nc4ccncc4o3)[C@@H](C)C2)n1	–	–
0.023 µM	Cc1cc(C)nc(N2CCN(c3ccnc([C@@H](C)O)n3)CC2)n1	1.3 mg/kg/day	–
0.02 µM	Cc1cc(CO)nc(N2CCN(c3ccnc([C@@H](C)O)n3)CC2)n1	0.5 mg/kg/day	–
0.012 µM	C[C@@H](O)c1nccc(N2CCN(c3nsc4ccccc34)CC2)n1	–	–
0.012 µM	C[C@@H]1CN(c2ccnc(CCO)n2)CCN1c1ccnc([C@@H](C)O)n1	–	–
0.01 µM	C[C@@H]1CN(c2ccnc(CCO)n2)C[C@H](C)N1c1ccnc([C@@H](C)O)n1	–	2 mg/kg/day
0.008 µM	Cc1nc2ccccc2nc1N1CCN(c2ccnc([C@@H](C)O)n2)CC1	–	–
